Assays:
[1] = Cell cycle arrest in human KB/HeLa cells assessed as G2/M phase accumulation after 24 hrs by FACS analysis; type: functional, cell-based
Summary of the method: (§1)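 Subconfluent KB/HeLa cells exposed to a range of compound concentrations for 24 h at 37 °C, then detached and fixed in 70% ethanol. DNA stained with propidium iodide after RNase digestion and measured by flow cytometry. Cell-cycle phase fractions taken from cell cycle analysis software. At least two replicates.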

[2] = Cell cycle arrest in human KB/HeLa cells assessed as G1 phase accumulation at 316 nM after 24 hrs by FACS analysis; type: functional, cell-based; summary of the method: as §1
[3] = system: K562; test: Antiproliferative activity against human K562 cells after 48 hrs; type: functional, cell-based; details: K562, 48 h
Summary of the method: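 K562 cells (RPMI 1640, 10% FBS, 37 °C, 5% CO2) plated at 2 × 10⁵ cells/mL. Compounds dissolved in DMSO/methanol 1:1, vehicle 0.5%. Cells counted in a Neubauer chamber after 48 h and expressed as % of untreated control. Triplicate wells, three experiments. IC50 from nonlinear regression.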

[4] = Cell cycle arrest in human KB/HeLa cells assessed as G2/M phase accumulation at 31.6 nM after 24 hrs by FACS analysis; type: functional, cell-based; summary of the method: as §1
[5] = Cell cycle arrest in human KB/HeLa cells assessed as G2/M phase accumulation at 316 nM after 24 hrs by FACS analysis; type: functional, cell-based; summary of the method: as §1
[6] = Cell cycle arrest in human KB/HeLa cells assessed as G1 phase accumulation at 0.3 nM after 24 hrs by FACS analysis; type: functional, cell-based; summary of the method: as §1
[7] = Cell cycle arrest in human KB/HeLa cells assessed as S phase accumulation at 1000 nM after 24 hrs by FACS analysis; type: functional, cell-based; summary of the method: as §1
[8] = Cell cycle arrest in human KB/HeLa cells assessed as G1 phase accumulation at 1 nM after 24 hrs by FACS analysis; type: functional, cell-based; summary of the method: as §1
[9] = Cell cycle arrest in human KB/HeLa cells assessed as G1 phase accumulation at 10 nM after 24 hrs by FACS analysis; type: functional, cell-based; summary of the method: as §1
[10] = system: L1210; test: Antiproliferative activity against mouse L1210 cells after 48 hrs by XTT assay; type: functional, cell-based; details: L1210, 48 h
Summary of the method: (§2)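 XTT metabolic-activity read-out of proliferation. Cells were seeded at 1 × 10³-8 × 10⁴ cells/well for logarithmic growth and exposed to a range of compound concentrations for 48 h. IC50 came from nonlinear regression of dose-response curves, with at least two replicates. The P388/Adr subline was doxorubicin-selected with elevated MDR-1.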

[11] = Cell cycle arrest in human KB/HeLa cells assessed as G1 phase accumulation at 0.1 nM after 24 hrs by FACS analysis; type: functional, cell-based; summary of the method: as §1
[12] = system: P388; test: Antiproliferative activity against doxorubicin-resistant mouse P388 cells expressing MDR1 protein after 48 hrs by XTT assay; type: functional, cell-based; details: P388, 48 h; summary of the method: as §2
[13] = Cell cycle arrest in human KB/HeLa cells assessed as G2/M phase accumulation at 3.16 nM after 24 hrs by FACS analysis; type: functional, cell-based; summary of the method: as §1
[14] = Cell cycle arrest in human KB/HeLa cells assessed as G2/M phase accumulation at 0.3 nM after 24 hrs by FACS analysis; type: functional, cell-based; summary of the method: as §1
[15] = Cell cycle arrest in human KB/HeLa cells assessed as S phase accumulation at 10 nM after 24 hrs by FACS analysis; type: functional, cell-based; summary of the method: as §1
[16] = Cell cycle arrest in human KB/HeLa cells assessed as S phase accumulation at 316 nM after 24 hrs by FACS analysis; type: functional, cell-based; summary of the method: as §1
[17] = system: L1210; test: Antiproliferative activity against vincristine-resistance MRP1 negative mouse L1210 cells expressing human MDR1 after 48 hrs by XTT assay; type: functional, cell-based; details: L1210, 48 h
Summary of the method: (§3)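 XTT metabolic read-out. Cells seeded at 1 × 10³–8 × 10⁴ cells/well for logarithmic growth and exposed to graded concentrations for 48 h. At least two replicates. IC50 from nonlinear regression of dose-response curves. LT12/MDR: rat LT12 with ectopic human MDR-1. L1210/VCR: MDR-1 expressing, MRP-1 negative.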

[18] = Cell cycle arrest in human KB/HeLa cells assessed as G1 phase accumulation at 31.6 nM after 24 hrs by FACS analysis; type: functional, cell-based; summary of the method: as §1
[19] = system: SK-OV-3; test: Antiproliferative activity against human SKOV3 cells by XTT assay; type: functional, cell-based; summary of the method: as §2
[20] = Antiproliferative activity against rat LT12 cells after 48 hrs by XTT assay; type: functional, cell-based; details: LT12, 48 h; summary of the method: as §2
[21] = Cell cycle arrest in human KB/HeLa cells assessed as S phase accumulation at 3.16 nM after 24 hrs by FACS analysis; type: functional, cell-based; summary of the method: as §1
[22] = system: SF-268; test: Antiproliferative activity against human SF268 cells by XTT assay; type: functional, cell-based; summary of the method: as §3
[23] = Cell cycle arrest in human KB/HeLa cells assessed as G2/M phase accumulation at 1000 nM after 24 hrs by FACS analysis; type: functional, cell-based; summary of the method: as §1
[24] = Cell cycle arrest in human KB/HeLa cells assessed as G1 phase accumulation at 1000 nM after 24 hrs by FACS analysis; type: functional, cell-based; summary of the method: as §1
[25] = Cell cycle arrest in human KB/HeLa cells assessed as G2/M phase accumulation at 1 nM after 24 hrs by FACS analysis; type: functional, cell-based; summary of the method: as §1
[26] = Cell cycle arrest in human KB/HeLa cells assessed as G1 phase accumulation at 100 nM after 24 hrs by FACS analysis; type: functional, cell-based; summary of the method: as §1
[27] = Cell cycle arrest in human KB/HeLa cells assessed as S phase accumulation at 31.6 nM after 24 hrs by FACS analysis; type: functional, cell-based; summary of the method: as §1
[28] = Cell cycle arrest in human KB/HeLa cells assessed as G2/M phase accumulation at 10 nM after 24 hrs by FACS analysis; type: functional, cell-based; summary of the method: as §1
[29] = Cell cycle arrest in human KB/HeLa cells assessed as S phase accumulation at 0.3 nM after 24 hrs by FACS analysis; type: functional, cell-based; summary of the method: as §1
[30] = target: T1, Tubulin (Sus scrofa, UniProt P02554+P02550); test: Displacement of [3H]paclitaxel from pig biotinylated tubulin after 2 hrs by SPA; type: protein assay
[31] = Cell cycle arrest in human KB/HeLa cells assessed as S phase accumulation at 100 nM after 24 hrs by FACS analysis; type: functional, cell-based; summary of the method: as §1
[32] = system: P388; test: Antiproliferative activity against mouse P388 cells after 48 hrs by XTT assay; type: functional, cell-based; details: P388, 48 h; summary of the method: as §2
[33] = Cell cycle arrest in human KB/HeLa cells assessed as G1 phase accumulation at 3.16 nM after 24 hrs by FACS analysis; type: functional, cell-based; summary of the method: as §1
[34] = Cell cycle arrest in human KB/HeLa cells assessed as G2/M phase accumulation at 0.1 nM after 24 hrs by FACS analysis; type: functional, cell-based; summary of the method: as §1
[35] = target: T1, Tubulin; test: Inhibition of pig brain tubulin polymerization after 30 mins by turbidimetric assay
Summary of the method: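 Microtubule protein from porcine brain (80–90% tubulin, 10–20% MAPs), purified by two disassembly/reassembly cycles. Assay buffer: 20 mM PIPES pH 6.8, 80 mM NaCl, 0.5 mM MgCl2, 1 mM EGTA, 1 mM DTT. Protein at 1.2 mg/mL with 0.6 mM GTP final, 1% DMSO final, 37 °C.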

[36] = Cell cycle arrest in human KB/HeLa cells assessed as S phase accumulation at 1 nM after 24 hrs by FACS analysis; type: functional, cell-based; summary of the method: as §1
[37] = system: NCI-H460; test: Antiproliferative activity against human NCI-H460 cells by XTT assay; type: functional, cell-based; summary of the method: as §3
[38] = target: T1, Tubulin; test: Displacement of [3H]Colchicine from pig biotinylated tubulin after 2 hrs by SPA; type: protein assay
[39] = system: RKO; test: Antiproliferative activity against human RKO cells containing ecdysone-inducible expression vector of p27kipl by XTT assay; type: functional, cell-based
Summary of the method: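 RKO cells carried an ecdysone-inducible p27Kip1 vector and were tested with and without induction. On day 1 they were plated with or without 3 µM ponasterone A, which gives G1 arrest, at 2 × 10⁴ cells/well induced or 6 × 10³ not induced, then held 24 h at 37 °C. Compound was then added for 48 h at 37 °C, followed by a standard XTT assay. IC50 came from nonlinear regression, n ≥ 2.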

[40] = system: RKO; test: Antiproliferative activity against human RKO cells by XTT assay; type: functional, cell-based
Summary of the method: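 RKO colon cells with ecdysone-inducible p27Kip1. Day 1: plated with or without 3 µM ponasterone A for 24 h, giving G1 arrest when induced (2 × 10⁴ cells/well induced; 6 × 10³ not induced). Day 2: compound added (DMSO control) for 48 h at 37 °C, then standard XTT. At least duplicate. IC50 by nonlinear regression.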

[41] = Cell cycle arrest in human KB/HeLa cells assessed as S phase accumulation at 0.1 nM after 24 hrs by FACS analysis; type: functional, cell-based; summary of the method: as §1
[42] = Antiproliferative activity against human KB/HeLa cells by XTT assay; type: functional, cell-based; summary of the method: as §3
[43] = Antiproliferative activity against rat LT12 cells ectopic expression of human MDR1 after 48 hrs by XTT assay; type: functional, cell-based; details: LT12, 48 h; summary of the method: as §3
[44] = Cell cycle arrest in human KB/HeLa cells assessed as G2/M phase accumulation at 100 nM after 24 hrs by FACS analysis; type: functional, cell-based; summary of the method: as §1

## COc1ccc(C(=O)C=C2c3ccccc3C(=O)c3ccccc32)cc1
[1]
  EC50: 0.09 µM
[2]
  Activity: 1%
[3]
  IC50: 0.07 µM
[4]
  Activity: 8.4%
[5]
  Activity: 92.8%
[6]
  Activity: 62.1%
[7]
  Activity: 9.2%
[8]
  Activity: 62.3%
[9]
  Activity: 62.7%
[10]
  IC50: 0.05 µM
[11]
  Activity: 60.7%
[12]
  IC50: 0.05 µM
[13]
  Activity: 11.8%
[14]
  Activity: 10.8%
[15]
  Activity: 26%
[16]
  Activity: 6.2%
[17]
  IC50: 0.05 µM
[18]
  Activity: 57.5%
[19]
  IC50: 0.06 µM
[20]
  IC50: 0.05 µM
[21]
  Activity: 26.2%
[22]
  IC50: 0.06 µM
[23]
  Activity: 88.5%
[24]
  Activity: 2.3%
[25]
  Activity: 11.6%
[26]
  Activity: 8.4%
[27]
  Activity: 34.1%
[28]
  Activity: 11.3%
[29]
  Activity: 27.1%
[30]
  IC50: > 100 µM
[31]
  Activity: 16.7%
[32]
  IC50: 0.04 µM
[33]
  Activity: 62%
[34]
  Activity: 13.2%
[35]
  IC50: 0.52 µM
[36]
  Activity: 26.1%
[37]
  IC50: 0.07 µM
[38]
  IC50: 0.4 µM
[39]
  IC50: > 9 µM
[40]
  IC50: 0.08 µM
[41]
  Activity: 26.1%
[42]
  IC50: 0.06 µM
[43]
  IC50: 0.05 µM
[44]
  Activity: 74.9%

## COc1ccc(C(=O)C=C2c3ccccc3C(=O)c3ccccc32)cc1OC
[3]
  IC50: 1.3 µM
[10]
  IC50: 0.97 µM
[12]
  IC50: 1.1 µM
[17]
  IC50: 0.97 µM
[20]
  IC50: 0.37 µM
[22]
  IC50: 2.7 µM
[32]
  IC50: 0.9 µM
[35]
  IC50: 6 µM
[37]
  IC50: 1.4 µM
[39]
  IC50: > 9 µM
[40]
  IC50: 0.51 µM
[42]
  IC50: 1.08 µM
[43]
  IC50: 0.44 µM

## CC[C@]1(O)C[C@H]2CN(CCc3c([nH]c4ccccc34)[C@@](C(=O)OC)(c3cc4c(cc3OC)N(C=O)[C@H]3[C@@](O)(C(=O)OC)[C@H](OC(C)=O)[C@]5(CC)C=CCN6CC[C@]43[C@@H]65)C2)C1 [VINCRISTINE]
[1]
  EC50: 0.0024 µM
[2]
  Activity: 93.8%
[4]
  Activity: 7.2%
[5]
  Activity: 5.9%
[6]
  Activity: 64.5%
[8]
  Activity: 53.7%
[9]
  Activity: 86.7%
[11]
  Activity: 61.2%
[13]
  Activity: 65.8%
[14]
  Activity: 11.7%
[15]
  Activity: 6.5%
[16]
  Activity: 0.2%
[18]
  Activity: 92.6%
[21]
  Activity: 26%
[25]
  Activity: 17.2%
[26]
  Activity: 95.1%
[27]
  Activity: 0.5%
[28]
  Activity: 13.1%
[29]
  Activity: 24%
[31]
  Activity: 1%
[33]
  Activity: 6.5%
[34]
  Activity: 11.1%
[36]
  Activity: 28.3%
[41]
  Activity: 27.7%
[44]
  Activity: 4.8%

Source: ChEMBL document CHEMBL1140930 (J Med Chem, 2009)
